The values that follow come from publication PMC3357394 (Organic & biomolecular chemistry, 2011).

One experiment has as its target T1, recombinant CD38 (Homo sapiens, UniProt P28907).
T1 sequence (P28907 45-300): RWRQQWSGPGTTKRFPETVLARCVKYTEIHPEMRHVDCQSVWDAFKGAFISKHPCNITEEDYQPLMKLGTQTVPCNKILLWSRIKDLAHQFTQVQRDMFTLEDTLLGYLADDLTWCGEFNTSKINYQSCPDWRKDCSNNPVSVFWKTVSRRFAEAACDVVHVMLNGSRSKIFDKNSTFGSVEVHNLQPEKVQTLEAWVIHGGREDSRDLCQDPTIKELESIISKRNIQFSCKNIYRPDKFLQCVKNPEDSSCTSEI
Briefly: Inhibition of the NADase. The class given is biochemical. As to conditions: for inhibitory activity against CD38 NADase (in words): recombinant CD38.

Experiment [1] concerns phenylephrine-induced contraction in rat aortic ring preparations with intact endothelium. As to conditions: Phe (1 μM)-contracted endothelium-intact rat aortic rings, 30-300 μM. Put shortly:
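Endothelium-intact 3 mm thoracic aortic rings from male Sprague-Dawley rats (250–300 g) were held isometrically at 15 mN in Krebs solution (37°, 95% O2-5% CO2, pH≈7.4) and checked with 0.3 μM Phe then 1 μM ACh. After 60 min equilibration, rings were precontracted with 1 μM Phe and given cumulative water-dissolved test compound (30–300 μM). pD2 came from nonlinear fits of individual curves; mean±SEM, 3–5 rats/group.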

Another experiment has as its system PC12 cells. As to conditions: cited from earlier work.
The target in the next experiment is CD38. As to conditions: inhibitors of CD38; cited from earlier work.
Experiment [2] has as its target NAD+ glycohydrolase activity of CD38. As to conditions: competitive inhibitor of NAD+ glycohydrolase activity of CD38; cited from earlier work.

By IC50 is commonly meant the concentration that gives 50% inhibition. Turning to `COc1ccc(OCCOC[n+]2cccc(C(N)=O)c2)cc1.[Cl-]` [Compound 3, 1-{[2-(4-methoxy-phenoxy)ethoxy]methyl}-3-(aminocarbonyl)-pyridinium chloride], at recombinant CD38, the IC50 stood at 11.4 mM and the “inhibitory activity against CD38 NADase (in words)” value (from here on “inhibitory activity”) was “weak inhibitory activities”.

Turning to `NC(=O)c1ccc[n+](COCCOc2ccc(Oc3ccccc3)cc2)c1.[Cl-]` [Compound 4, 1-{[2-(4-phenoxy-phenoxy)ethoxy]methyl}-3-(aminocarbonyl)-pyridinium chloride], on recombinant CD38, the IC50 worked out at 3.42 mM and the “inhibitory activity” value is given as “weak inhibitory activities”. In addition, in experiment [1], the “vascular relaxing effect (in words)” value is recorded as “concentration-dependent relaxation”.

On to `NC(=O)c1ccc[n+](COCCOc2ccc([N+](=O)[O-])cc2)c1.[Cl-]` [Compound 5, 1-{[2-(4-nitro-phenoxy)ethoxy]methyl}-3-(aminocarbonyl)-pyridinium chloride], for which, at recombinant CD38, the IC50 worked out at 5.65 mM and the “inhibitory activity” value is on record as “weak inhibitory activities”.

Turning to `NC(=O)c1ccc[n+](COCCOc2cccc(C(F)(F)F)c2)c1.[Cl-]` [Compound 6, 1-{[2-(3-trifluoromethyl-phenoxy)ethoxy]methyl}-3-(aminocarbonyl)-pyridinium chloride], the “inhibitory activity” value on recombinant CD38 is listed as “no affinity for CD38”.

For the compound `NC(=O)c1ccc[n+](COCCOc2cccc3cccnc23)c1.[Cl-]` [Compound 7, 1-{[2-(8′-quinolyloxy)ethoxy]methyl}-3-(aminocarbonyl)-pyridinium chloride], at recombinant CD38, the “inhibitory activity” value is “weak inhibitory activities”. For the same compound, the “inhibition of acetylcholine (Ach)-induced Ca2+ increase (in words)” value in the experiment on PC12 cells is given as “significantly inhibited”.

In the case of `NC(=O)c1ccc[n+](COCCCCOC[n+]2cccc(C(N)=O)c2)c1.[Cl-].[Cl-]` [Compound 9, 1,4-dimethoxy-butylene-bis-N,N′-3-(aminocarbonyl)-pyridinium dichloride], the “vascular relaxing effect (in words)” value in experiment [1] was “no such vascular relaxing effect”.

On to `NC(=O)c1ccc[n+](COC/C=C/COc2cccc3cccnc23)c1.[Cl-]` [Compound 12, (E)-1-{[4-(8′-quinolyloxy)but-2-enyloxy]methyl}-3-(aminocarbonyl)-pyridinium chloride], for which the “inhibitory activity” value on recombinant CD38 is reported as “weak inhibitory activities”.

On to `NC(=O)c1ccc2c(ccc[n+]2COCCOc2ccc(Oc3ccccc3)cc2)c1.[Cl-]` [Compound 13, 1-{[2-(4-phenoxy-phenoxy)ethoxy]methyl}-6-(aminocarbonyl)-quinolinium chloride], for which, at recombinant CD38, the 50% inhibitory concentration (IC50) came to 2.12 mM and the “inhibitory activity” value is recorded as “weak inhibitory activities”.

Turning to `NC(=O)c1c[n+](COCCOc2ccc(Oc3ccccc3)cc2)ccc1N.[Cl-]` [Compound 14, 1-{[2-(4-phenoxy-phenoxy)ethoxy]methyl}-3-(aminocarbonyl)-4-amino-pyridiniu m chloride], at recombinant CD38, the IC50 was determined as 4.8 mM and the “inhibitory activity” value is “weak inhibitory activities”.

Regarding `NC(=O)c1ccc[n+]([C@@H]2O[C@H](COP(=O)(O)O)C(O)C2F)c1` (stereo partly drawn) [ara-F NMN], the Ki result at CD38 is given as “nano-molar range”.

For `NC(=O)c1ccc[n+]([C@@H]2C[C@H](COP(=O)([O-])OP(=O)(O)OC[C@H]3O[C@@H](n4cnc5c(N)ncnc54)[C@H](O)[C@@H]3O)[C@@H](O)[C@H]2O)c1` [carba-NAD^+, dinucleotide carbanicotinamide adenine dinucleotide], the IC50 in experiment [2] is about 0.1 mM.
